The record followed here is ChEMBL document CHEMBL3612004, “Primaquine-pyrimidine hybrids: synthesis and dual-stage antiplasmodial activity” (Eur J Med Chem, 2015).

Calls of active or inactive are those of the source. No cut-off for these calls is given here. Bounds are passed on as bounds.

In one data set the test system is Plasmodium falciparum. The data set can be described thus: Antiplasmodial activity against blood stage of chloroquine-sensitive Plasmodium falciparum NF54 by parasite lactate dehydrogenase assay. It is filed as functional, organism-based. An outline of the steps: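 Asexual P. falciparum was kept in continuous culture (modified Trager–Jensen) and read out by parasite lactate dehydrogenase. DMSO stocks were 20 mg/ml, tested as suspensions and diluted 2-fold in complete medium to 10 concentrations. Chloroquine and artesunate served as references. IC50 came from non-linear dose–response fitting; values are the mean of three observations.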

A short description of data set [1]: Cytotoxicity against human HuH7 cells assessed as effect on cell proliferation at 1 to 10 uM by Alamar Blue assay. The conditions noted are these: huh-7, 10 µM. It is filed as cell-based. Summed up:
(§1)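 Huh-7 viability was measured by Alamar Blue in parallel with the 48 h sporozoite infection assay, in RPMI 1640/10% FBS/HEPES medium at 37 °C and 5% CO2. The initial screen tested each compound at […], scoring cell confluence and proliferation.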
(Resazurin is reduced to fluorescent resorufin, in cell work by metabolically active cells.)

Data set [2] is described as follows: Selectivity index, ratio of CC50 for human HuH7 cells to IC50 for liver-stage of Plasmodium berghei expressing firefly luciferase infected in human Huh-7 cells. It is filed as functional.
For data set [3], the system named is Plasmodium berghei. The data set can be described thus: Ratio of primaquine IC50 to compound IC50 for liver-stage of Plasmodium berghei expressing firefly luciferase infected in human Huh-7 cells. It is filed as functional.
For data set [4], the system named is Plasmodium berghei. As to the kind of experiment: Antiplasmodial activity against liver-stage of Plasmodium berghei expressing firefly luciferase infected in human Huh-7 cells after 48 hrs by bioluminescence assay. The settings on record: Huh-7, Liver. It is filed as functional, organism-based. An outline of the steps:
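Huh-7 hepatoma cells were grown in RPMI 1640 with 10% FBS, NEAA, glutamine and 10 mM HEPES pH 7, at 37 °C and 5% CO2, and seeded at 1.0 × 10^4 per well the day before. Compound medium went on about 1 h before fresh A. stephensi sporozoites of firefly-luciferase P. berghei, followed by centrifugation at 1700 g for 5 min. Luminescence was read 48 h post-infection, and IC50 came from dose–response.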

Data set [5] is described as follows: Cytotoxicity against human HuH7 cells assessed as cell viability by Alamar Blue assay. It is filed as cell-based, Huh-7. Summed up:
as §1

Data set [6] concerns Plasmodium berghei. As to the kind of experiment: Antiplasmodial activity against Plasmodium berghei ANKA expressing luciferase infected in C57Bl/6J mouse assessed as reduction of liver parasite load at 50 mg/kg, po administered 8 hrs prior to parasite infection measured after 24 hrs. It is filed as functional, organism-based. The settings on record: in the assay text read “measured after 47 hrs” for “measured after 24 hrs”. Summed up:
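C57Bl/6J mice were inoculated intravenously with 5 × 10^3 luciferase-expressing P. berghei ANKA sporozoites from A. stephensi salivary glands. Drug was given at 50 mg/kg by oral gavage as a sunflower-oil suspension from a DMSO stock, 8 h before, at, and 24 h after infection; controls got vehicle. Livers were homogenized in guanidine thiocyanate denaturing solution 47 h post-infection to quantify parasite load.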

The IC50 is the midpoint of a concentration-inhibition curve. A high value points to a need for much substance. In the data set with Plasmodium falciparum, `C[C@H]1[C@H](OC(=O)CCC(=O)O)O[C@@H]2O[C@@]3(C)CC[C@H]4[C@H](C)CC[C@@H]1[C@@]24OO3` [ARTESUNATE] showed an IC50 of 4.4 nM.
The CC50 is the concentration that lowers cell viability or growth by half. Consider `CCOC(=O)c1c(C)nc(NCCCC(C)Nc2cc(OC)cc3cccnc23)nc1-c1ccccc1` (stereo unspecified), for which the values for the IC50 in the data set on Plasmodium falciparum and in the data set with Plasmodium berghei [4] were 4320 nM and 1260 nM, respectively. Also, in data set [1], the Activity entry was “Non-toxic”. For the same molecule, in data set [2], the “Ratio CC50/IC50” value is greater than 79.3. For the same molecule, the “Ratio IC50” value in the data set on Plasmodium berghei [3] is given as 6.7. Moreover, the CC50 in data set [5] was greater than 100000 nM.
With `COc1cc(NC(C)CCCNc2nc(C)c(C(=O)OC(C)C)c(-c3ccccc3)n2)c2ncccc2c1` (stereo unspecified), the IC50 in the data set with Plasmodium falciparum was determined as 4800 nM. In addition, the Activity entry in data set [1] is recorded as “Non-toxic”.
In the case of `COc1cc(NC(C)CCCNc2nc(C)c(C(=O)OC(C)C)c(-c3cccc([N+](=O)[O-])c3)n2)c2ncccc2c1` (stereo unspecified), the IC50 in the data set with Plasmodium falciparum was 2670 nM; with Plasmodium berghei [4] it was 1500 nM. In addition, the Activity entry in data set [1] was “Non-toxic”. In addition, in data set [2], the “Ratio CC50/IC50” value was greater than 66.6. Further, the result with Plasmodium berghei [6] was inactive. The CC50 in data set [5] is greater than 100000 nM.
On to `CCOC(=O)c1c(C)nc(NCCCC(C)Nc2cc(OC)cc3cccnc23)nc1C` (stereo unspecified), for which the IC50 in the data set with Plasmodium falciparum is 3780 nM; with Plasmodium berghei [4], 1860 nM. In addition, in data set [1], the Activity entry is listed as “Non-toxic”. Further, the “Ratio CC50/IC50” value in data set [2] came out at 32.6. Moreover, the CC50 in data set [5] amounted to 61000 nM.
On to `COC(=O)c1c(C)nc(NCCCC(C)Nc2cc(OC)cc3cccnc23)nc1C` (stereo unspecified), for which inhibition in the data set on Plasmodium falciparum was half-maximal at 2000 nM (IC50). Further, the Activity entry in data set [1] is recorded as “Non-toxic”.
With `CCOC(=O)c1c(C)nc(NCCCC(C)Nc2cc(OC)cc3cccnc23)nc1-c1ccc(F)cc1` (stereo unspecified), half-maximal inhibition with Plasmodium falciparum (IC50) was put at 3430 nM. The Activity entry in data set [1] is “Non-toxic”.
As to `COc1cc(NC(C)CCCN)c2ncccc2c1` (stereo unspecified) [PRIMAQUINE], the IC50 in the data set with Plasmodium falciparum was determined as 892 nM; in the data set on Plasmodium berghei [4] it was 8430 nM.
As to `O=C1C(O)=C([C@H]2CC[C@H](c3ccc(Cl)cc3)CC2)C(=O)c2ccccc21` [ATOVAQUONE], inhibition in the data set on Plasmodium berghei [4] was half-maximal at 1.8 nM (IC50).
Molecule `COc1cc(NC(C)CCCNc2nc(C)c(C(=O)OC(C)C)c(-c3ccccc3[N+](=O)[O-])n2)c2ncccc2c1` (stereo unspecified) displayed an IC50 with Plasmodium falciparum of 2790 nM. Also, in data set [1], the Activity entry was “Non-toxic”.
For the molecule `CCOC(=O)c1c(C)nc(NCCCC(C)Nc2cc(OC)cc3cccnc23)nc1-c1ccc(OC)cc1` (stereo unspecified), the figures for the IC50 in the data set with Plasmodium falciparum and in the data set on Plasmodium berghei [4] were 3280 nM and 1570 nM, respectively. Besides, in data set [1], the Activity entry is given as “Non-toxic”. Besides, in data set [2], the “Ratio CC50/IC50” value is given as greater than 63.6. Besides, the CC50 in data set [5] was greater than 100000 nM.
`COc1cc(NC(C)CCCNc2nc(C)c(C(=O)OC(C)C)c(-c3ccc([N+](=O)[O-])cc3)n2)c2ncccc2c1` (stereo unspecified): half-maximal inhibition in the data set on Plasmodium falciparum (IC50) was put at 1930 nM. Moreover, in data set [1], the Activity result was “Non-toxic”.
